Data taken from ChEMBL document CHEMBL5038577, “First-Time Disclosure of CVN424, a Potent and Selective GPR6 Inverse Agonist for the Treatment of Parkinson's Disease: Discovery, Pharmacological Validation, and Identification of a Clinical Candidate” (J Med Chem, 2021).
Calls of active or inactive are those of the source. The calls are words filed in the database; no cut-off is given here.

Legend:
[1] = biological target: Cytochrome P450 2D6 (Homo sapiens, UniProt P10635); assay: Inhibition of CYP2D6 (unknown origin); type: ADME
[2] = organism: Homo sapiens; assay: Selectivity for human GPR6 over human GRP3 assessed as fold change
[3] = organism: Homo sapiens; assay: Selectivity for human GPR6 over human GRP12 assessed as fold change
[4] = biological target: T1, G-protein coupled receptor 6 (Homo sapiens, UniProt P46095); assay: Inverse agonist activity at human GPR6 expressed in CHO-K1 cells assessed as modulation of cAMP level incubated for 20 hrs by TR-FRET assay; type: functional, cell-based
Method in brief: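 T-REx-CHO-K1 cells stably carrying tetracycline-inducible human GPR6 were induced with 2.0 μg/mL doxycycline for 20 h at 37 °C. No agonist was added, since receptor constitutive activity is used. Compound in Krebs Ringer's buffer with 0.5% fatty acid free BSA for 45 min at 37 °C. cAMP read by Eu-cAMP tracer/ULight anti-cAMP antibody TR-FRET. Four-parameter logistic fit; EC50 is the mean of ≥2 experiments, triplicate concentrations.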

[5] = biological target: hERG (KCNH2) (Homo sapiens, UniProt Q12809); assay: Inhibition of human ERG at 10 uM relative to control; type: toxicity
[6] = biological target: T1, G-protein coupled receptor 6; assay: Inverse agonist activity at human GPR6 expressed in CHO-K1 cells assessed as modulation of cAMP level incubated for 20 hrs by TR-FRET assay relative to control; type: functional, cell-based; settings: filed as inverse agonist
Method in brief: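 T-REx-CHO-K1 cells stably carrying tetracycline-inducible human GPR6 were induced with 2.0 μg/mL doxycycline for 20 h at 37 °C. Constitutive activity was measured with no agonist. Compound in Krebs Ringer's buffer with 0.5% fatty-acid-free BSA was added for 45 min at 37 °C. Eu-cAMP tracer (10 min) and ULight anti-cAMP antibody (1 h, RT) followed for TR-FRET. Four-parameter logistic fit; ≥2 experiments, triplicate.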

[7] = system: Rattus norvegicus; assay: Reversal of haloperidol-induced catalepsy in Sprague-Dawley rat assessed as reduction in catalepsy at 0.1 to 30 mg/kg, sc measured after 120 min; type: functional, organism-based; settings: dose 0.1-30 mg/kg
Method in brief: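 Male Sprague-Dawley rats (n = 9–10/group) received haloperidol 1 mg/kg i.p. together with vehicle (10% DMSO, 0.5% methylcellulose) or compound at 0.1–30 mg/kg s.c. Bar test at 120 min: front paws placed on a bar 6' high, time recorded up to 60 s. Three trials were averaged.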

[8] = system: Mus musculus; assay: Reversal of haloperidol-induced catalepsy in GPR6 knock out mouse assessed as reduction in catalepsy at 30 mg/kg, sc measured after 120 min; type: functional, organism-based
Method in brief: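 Male GPR6 knock-out mice (n = 6/group) received haloperidol 1 mg/kg i.p. with vehicle (10% DMSO, 0.5% methylcellulose) or compound 30 mg/kg s.c. at the same time. Bar test at 120 min: bar 2' high, up to 60 s, average of three trials.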

[9] = biological target: T1, G-protein coupled receptor 6; assay: Displacement of 3H-RL338 from human GPR6 expressed in T-REx-CHO-GPR6 cells assessed as inhibition constant by competition binding assay; type: cell-based
Method in brief: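 Competition filtration binding on membranes from doxycycline-inducible T-REx-CHO cells expressing human GPR6 (15 μg/well). Tracer is 3H-RL-338, and test compound top concentration is 5 μM final. Buffer: 50 mM Tris pH 7.4, 50 mM NaCl, 6 mM MgCl2, 0.1% fatty acid free BSA, protease inhibitors. Incubated 2 h at room temperature, filtered, washed cold, scintillation counted. IC50 comes from a four-parameter fit; Ki by Cheng–Prusoff using the 3H-RL-338 Kd (2.4 or 5 nM, by batch).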

[10] = Permeability of compound across apical to basolateral side in pig LLC-PK1 cells expressing MDR1; type: ADME, cell-based, Sus scrofa; settings: read-out: permeability
[11] = biological target: P-gp (MDR1, ABCB1) (Homo sapiens, UniProt P08183); assay: Substrate activity at P-gp (unknown origin) transfected in pig LLC-PK1 cells expressing MDR1 gene assessed as efflux ratio; type: ADME, cell-based
[12] = Intrinsic clearance in human liver microsomes; type: ADME, Microsome; settings: read-out: CLH
[13] = Lipophilicity, log D of compound; type: physicochemical; settings: octanol/water
[14] = biological target: Voltage-gated inwardly rectifying potassium channel KCNH2 (Homo sapiens, UniProt Q12809); assay: Inhibition of human ERG; type: toxicity
[15] = Intrinsic clearance in human hepatocytes; type: ADME, cell-based, Hepatocyte; settings: read-out: CLH
[16] = Unbound intrinsic clearance in human hepatocytes; type: ADME, cell-based, Hepatocyte
[17] = system: Mus musculus; assay: Reversal of haloperidol-induced catalepsy in GPR6 knock out mouse assessed as reduction in catalepsy at 0.3 mg/kg, ip measured after 120 min; type: functional, organism-based
Method in brief: (§1)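 Wild-type C57BL/6J and GPR6 knock-out male mice (n = 6/group): KW6002 at 0.3 mg/kg i.p. given with haloperidol 1 mg/kg i.p. Bar test at 120 min: bar 2' high, maximum 60 s, three trials averaged.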

[18] = system: Rattus norvegicus; assay: Reversal of haloperidol-induced catalepsy in Sprague-Dawley rat assessed as reduction in catalepsy at 0.6 mg/kg, ip measured after 120 min; type: functional, organism-based
Method in brief: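 Positive-control arm in male Sprague-Dawley rats (n = 9–10/group): A2A antagonist KW6002 at 0.6 mg/kg i.p., given together with haloperidol 1 mg/kg i.p. Bar test at 120 min: bar 6' high, up to 60 s, mean of three trials.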

[19] = system: Mus musculus; assay: Reversal of haloperidol-induced catalepsy in C57BL/6 mouse assessed as reduction in catalepsy at 0.3 mg/kg, ip measured after 120 min; type: functional, organism-based; method in brief: as §1

Chain of Cytochrome P450 2D6 (P10635 whole entry): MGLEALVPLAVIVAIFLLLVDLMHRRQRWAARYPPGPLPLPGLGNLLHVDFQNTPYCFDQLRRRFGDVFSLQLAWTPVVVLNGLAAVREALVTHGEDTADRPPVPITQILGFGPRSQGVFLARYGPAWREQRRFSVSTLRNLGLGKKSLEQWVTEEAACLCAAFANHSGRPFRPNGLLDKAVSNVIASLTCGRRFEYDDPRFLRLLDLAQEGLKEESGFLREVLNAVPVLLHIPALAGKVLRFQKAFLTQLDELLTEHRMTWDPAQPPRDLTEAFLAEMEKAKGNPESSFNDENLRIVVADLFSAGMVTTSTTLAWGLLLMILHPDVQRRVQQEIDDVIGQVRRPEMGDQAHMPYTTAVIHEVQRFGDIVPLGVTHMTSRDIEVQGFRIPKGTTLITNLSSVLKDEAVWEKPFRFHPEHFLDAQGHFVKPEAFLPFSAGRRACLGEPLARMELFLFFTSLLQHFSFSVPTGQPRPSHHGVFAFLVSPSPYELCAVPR
T1 sequence (P46095 whole entry): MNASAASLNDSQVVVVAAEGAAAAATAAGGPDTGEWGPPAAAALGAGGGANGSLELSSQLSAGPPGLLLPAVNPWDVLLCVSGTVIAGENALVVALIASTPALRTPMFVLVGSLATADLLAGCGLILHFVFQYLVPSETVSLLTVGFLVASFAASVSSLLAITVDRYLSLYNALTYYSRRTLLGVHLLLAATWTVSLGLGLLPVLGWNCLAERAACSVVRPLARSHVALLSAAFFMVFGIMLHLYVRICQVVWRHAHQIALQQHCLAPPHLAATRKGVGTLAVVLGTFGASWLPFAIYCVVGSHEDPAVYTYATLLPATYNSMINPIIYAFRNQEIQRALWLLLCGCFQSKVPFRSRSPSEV
Chain of hERG (KCNH2) (Q12809 whole entry): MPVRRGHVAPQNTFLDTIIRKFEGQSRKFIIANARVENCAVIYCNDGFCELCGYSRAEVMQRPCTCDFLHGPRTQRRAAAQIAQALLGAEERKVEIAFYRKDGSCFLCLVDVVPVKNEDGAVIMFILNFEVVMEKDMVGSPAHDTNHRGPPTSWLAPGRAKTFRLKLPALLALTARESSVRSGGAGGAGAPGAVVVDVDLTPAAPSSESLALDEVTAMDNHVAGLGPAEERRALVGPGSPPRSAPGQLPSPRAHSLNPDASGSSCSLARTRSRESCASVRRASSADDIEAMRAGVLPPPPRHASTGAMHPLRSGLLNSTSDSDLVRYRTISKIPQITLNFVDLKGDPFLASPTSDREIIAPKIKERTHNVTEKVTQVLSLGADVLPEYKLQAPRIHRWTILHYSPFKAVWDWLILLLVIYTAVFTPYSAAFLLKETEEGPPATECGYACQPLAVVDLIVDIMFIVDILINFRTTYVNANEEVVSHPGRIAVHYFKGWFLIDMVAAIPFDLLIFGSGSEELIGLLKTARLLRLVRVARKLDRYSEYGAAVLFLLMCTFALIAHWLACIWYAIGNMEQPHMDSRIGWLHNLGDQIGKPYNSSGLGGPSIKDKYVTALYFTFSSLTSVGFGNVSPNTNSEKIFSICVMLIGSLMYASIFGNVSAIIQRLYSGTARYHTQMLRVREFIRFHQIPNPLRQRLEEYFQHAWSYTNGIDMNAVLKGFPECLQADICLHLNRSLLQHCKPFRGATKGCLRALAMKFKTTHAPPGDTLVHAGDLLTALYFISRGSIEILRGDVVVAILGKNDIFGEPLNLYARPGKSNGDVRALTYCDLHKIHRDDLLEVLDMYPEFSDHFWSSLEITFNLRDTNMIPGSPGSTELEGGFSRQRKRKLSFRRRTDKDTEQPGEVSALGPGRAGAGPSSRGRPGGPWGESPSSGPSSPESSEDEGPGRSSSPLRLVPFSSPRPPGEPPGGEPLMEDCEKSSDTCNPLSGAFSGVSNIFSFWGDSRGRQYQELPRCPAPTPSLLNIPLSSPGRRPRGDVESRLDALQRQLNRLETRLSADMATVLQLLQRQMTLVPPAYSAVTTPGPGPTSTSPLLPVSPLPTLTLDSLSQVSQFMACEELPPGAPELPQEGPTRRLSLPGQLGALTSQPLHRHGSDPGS
Chain of P-gp (MDR1, ABCB1) (P08183 whole entry): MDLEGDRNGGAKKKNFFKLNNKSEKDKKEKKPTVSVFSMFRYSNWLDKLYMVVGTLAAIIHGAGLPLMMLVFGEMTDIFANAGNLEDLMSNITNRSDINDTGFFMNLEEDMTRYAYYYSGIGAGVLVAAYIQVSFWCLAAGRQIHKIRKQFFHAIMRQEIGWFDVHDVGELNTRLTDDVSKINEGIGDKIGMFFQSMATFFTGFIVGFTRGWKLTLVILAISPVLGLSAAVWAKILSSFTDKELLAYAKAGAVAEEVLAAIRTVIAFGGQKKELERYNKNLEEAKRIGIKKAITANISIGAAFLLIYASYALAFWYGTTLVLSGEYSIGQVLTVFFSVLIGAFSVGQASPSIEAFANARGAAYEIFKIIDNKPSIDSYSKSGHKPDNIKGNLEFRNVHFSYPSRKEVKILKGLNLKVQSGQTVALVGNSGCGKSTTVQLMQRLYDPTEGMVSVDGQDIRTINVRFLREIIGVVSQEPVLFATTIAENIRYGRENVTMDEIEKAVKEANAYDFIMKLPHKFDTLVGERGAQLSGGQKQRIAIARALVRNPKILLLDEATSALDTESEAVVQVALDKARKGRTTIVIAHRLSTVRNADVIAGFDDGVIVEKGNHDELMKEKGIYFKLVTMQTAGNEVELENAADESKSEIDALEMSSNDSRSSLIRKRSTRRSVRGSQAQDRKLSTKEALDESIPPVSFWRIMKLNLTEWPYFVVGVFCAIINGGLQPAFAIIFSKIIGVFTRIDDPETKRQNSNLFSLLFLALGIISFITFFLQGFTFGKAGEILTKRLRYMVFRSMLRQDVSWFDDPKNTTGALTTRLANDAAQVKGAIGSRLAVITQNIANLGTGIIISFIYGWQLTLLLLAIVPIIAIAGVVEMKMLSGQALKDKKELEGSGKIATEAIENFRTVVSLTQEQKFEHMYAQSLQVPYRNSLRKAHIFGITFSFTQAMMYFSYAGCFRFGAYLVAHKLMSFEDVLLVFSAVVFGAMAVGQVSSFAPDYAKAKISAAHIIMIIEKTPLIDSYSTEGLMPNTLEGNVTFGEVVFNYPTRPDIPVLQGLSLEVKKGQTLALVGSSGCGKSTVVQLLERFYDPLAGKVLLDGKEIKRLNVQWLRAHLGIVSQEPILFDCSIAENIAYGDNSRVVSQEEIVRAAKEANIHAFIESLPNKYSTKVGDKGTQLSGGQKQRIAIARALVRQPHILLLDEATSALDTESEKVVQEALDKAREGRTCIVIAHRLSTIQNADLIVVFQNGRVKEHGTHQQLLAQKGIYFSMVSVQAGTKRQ
Chain of Voltage-gated inwardly rectifying potassium channel KCNH2 (Q12809 whole entry): as the sequence (Q12809 whole entry) above

Compound | IC50 [1] [nM] | fold change (FC) [2] | fold change (FC) [3] | EC50 [4] [nM] | inhibition at 10 µM [5] [%] | Emax [6] [%] | also measured
Cc1cc2nc(N3CCC(Oc4ccc(F)cc4F)CC3)c(NC3CC3)nc2cn1 | 6310 | 19 | 105 | 95 | – | – | –
Cc1cc2nc(N3CCC(Oc4ccc(F)cc4F)CC3)c(NC(C)C)nc2cn1 | 3980 | 19 | 47 | 61000 | 71 | – | –
Clc1ccc(Cl)c(CN2CCN(c3nc4ccncc4nc3NC3CC3)CC2)c1 | – | – | – | 55 | – | 102 | –
Clc1ccc(Cl)c(CN2CCN(c3nc4ccccc4nc3NC3CC3)CC2)c1 | – | – | – | 2100 | – | 89 | –
Fc1ccc(F)c(CN2CCN(c3nc4cnccc4nc3NC3CC3)CC2)c1 | 126 | – | – | 151 | 40 | – | –
CCC(=O)N1CCc2nc(N3CCN(Cc4ccc(F)cc4F)CC3)c(NC(C)C)nc2C1 | > 10000 | 20 | 16 | 30 | – | – | –
Clc1ccc(Cl)c(CN2CCN(c3nc4cnccc4nc3NC3CC3)CC2)c1 | – | – | – | 53 | – | 110 | –
Cc1cc2nc(NC3CC3)c(N3CCN(Cc4ccc(F)cc4F)CC3)nc2cn1 | 3980 | 14 | 78 | 29 | 23 | – | –
Fc1ccc(CN2CCN(c3nc4cnccc4nc3NC3CC3)CC2)c(F)c1 | 50.1 | 21 | 80 | 39 | 40 | – | Activity [7]: Dose-Dependent Effect; Activity [8]: inactive; Ki [9]: 7 nM; Papp A→B [10]: 16 ×10⁻⁶ cm/s; efflux ratio [11]: 0.5
CC(C)Nc1nc2c(nc1N1CCC(Oc3ccc(F)cc3F)CC1)CCN(C)C2 | > 10000 | 21 | 69 | 89 | 36 | – | –
CC(C)Nc1nc2ccncc2nc1N1CCN(Cc2ccc(F)cc2F)CC1 | – | 9 | 14 | 21 | – | – | –
Cc1cc2nc(NC3CC3)c(N3CCC(Oc4ccc(F)cc4F)CC3)nc2cn1 | 6310 | 19 | 105 | 29 | 75 | – | –
Cc1cc2nc(NC(C)C)c(N3CCN(Cc4ccc(F)cc4F)CC3)nc2cn1 | 3980 | 5 | 19 | 51000 | 13 | – | –
Fc1ccc(Cl)cc1CN1CCN(c2nc3cnccc3nc2NC2CC2)CC1 | – | 638 | 15 | 29 | – | – | –
Cc1ccc2nc(N3CCN(Cc4cc(Cl)ccc4Cl)CC3)c(NC3CC3)nc2c1 | – | – | – | 16000 | – | 90 | –
CC(C)Nc1nc2cc(C#N)ncc2nc1N1CCC(Oc2ccc(F)cc2F)CC1 | – | 6 | 13 | 55 | – | – | –
Fc1ccc2nc(N3CCN(Cc4cc(Cl)ccc4Cl)CC3)c(NC3CC3)nc2c1 | – | – | – | 1200 | – | 90 | –
Cc1cccc(CN2CCN(c3nc4nonc4nc3NC3CC3)CC2)c1 | – | – | – | 43000 | – | 73 | –
Cc1cc2nc(NC(C)C)c(N3CCC(Oc4ccc(F)cc4F)CC3)nc2cn1 | 6310 | 13 | 27 | 16 | 75 | – | –
CN(C)C(=O)c1ccc2nc(NC3CC3)c(N3CCN(Cc4cc(Cl)ccc4Cl)CC3)nc2c1 | – | – | – | 90 | – | 105 | –
N#Cc1ccc2nc(N3CCN(Cc4cc(Cl)ccc4Cl)CC3)c(NC3CC3)nc2c1 | – | – | – | 174 | – | 107 | –
CC(=O)N1CCc2nc(N3CCC(Oc4ccc(F)cc4F)CC3)c(N[C@@H]3CCOC3)nc2C1 | – | – | – | 38000 | – | – | CLint scaled [12]: 62 mL/min/kg; logD [13]: 3.6; IC50 [14]: 3500 nM; Ki [9]: 9.4 nM; CLint scaled [15]: 48 mL/min/kg; Papp A→B [10]: 17 ×10⁻⁶ cm/s; efflux ratio [11]: 0.7; fraction unbound [16]: 0.51
CCn1c(=O)c2c(nc(/C=C/c3ccc(OC)c(OC)c3)n2C)n(CC)c1=O | – | – | – | – | – | – | Activity [17]: Active; Activity [18]: Active; Activity [19]: Active
COc1ccc2nc(N3CCN(Cc4cc(Cl)ccc4Cl)CC3)c(NC3CC3)nc2c1 | – | – | – | 4100 | – | 90 | –
Cc1cccc(CN2CCN(c3nc4ccccc4nc3NC3CC3)CC2)c1 | – | – | – | 14000 | – | 110 | –
